In brackets after ≈: the same amount, converted by molar mass.
Key:
Renin [1] = biological target: T1, Renin (Homo sapiens, UniProt P00797); test: Inhibitory activity against purified human renal renin at pH 6.0
T1 sequence (P00797 whole entry): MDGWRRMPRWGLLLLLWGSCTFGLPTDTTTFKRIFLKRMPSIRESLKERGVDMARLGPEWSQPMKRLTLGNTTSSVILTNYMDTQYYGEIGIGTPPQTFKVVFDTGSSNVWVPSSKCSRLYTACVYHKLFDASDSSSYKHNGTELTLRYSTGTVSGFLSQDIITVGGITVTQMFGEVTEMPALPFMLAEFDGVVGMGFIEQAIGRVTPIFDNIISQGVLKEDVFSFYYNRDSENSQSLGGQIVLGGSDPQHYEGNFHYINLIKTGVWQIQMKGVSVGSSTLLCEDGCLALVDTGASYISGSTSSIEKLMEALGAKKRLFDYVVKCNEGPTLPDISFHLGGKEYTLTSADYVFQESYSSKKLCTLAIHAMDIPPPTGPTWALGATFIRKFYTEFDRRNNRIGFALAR

Rattus norvegicus [2] = organism: Rattus norvegicus; test: In vitro intestinal permeability in rats; type: ADME
Method in brief: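 Rat jejunum removed after cervical dislocation, washed with balanced electrolyte solution at 4 °C. Central 30 cm mounted for recirculating luminal perfusion (30 mL) at 37 °C under 95% O2-5% CO2. Inhibitor added mucosally at 100 μM with 3H-PEG-900 baseline marker. Mucosal and serosal samples taken every 15 min for 150 min. Inhibitor measured by HPLC-UV and PEG by scintillation. P = J/ΔC from steady-state (45-120 min) regression, cm/h; mean ± SE, n = 2.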

[3] = Solubility in pH 6.5 buffer; type: physicochemical
Method in brief: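 About 10 mg shaken in 1 mL 0.01 M phosphate buffer, pH 6.5, for 24 h at 37 °C. Suspension filtered through glass wool, diluted in mobile phase, and quantified by HPLC with detection at 214 nm; reported as mg/mL.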

Rattus norvegicus [4] = test: Plasma levels in the portal blood vessel of rat after 10 min of administration of 10 mg/kg intraduodenally; type: functional, organism-based; parameters: dose 10 mg/kg
Method in brief: (§1)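 Male Sprague-Dawley rats, fasted overnight, ≥150 g, under inactin (80 mg/kg ip), pylorus ligated. Carotid and portal vein catheterized. 10 mg/kg injected into the duodenum; paired blood drawn at 10 min. Plasma acetonitrile-precipitated, serially diluted, dried.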

Rattus norvegicus [5] = test: Plasma levels in the systemic blood vessel of rat after 10 min of administration of 10 mg/kg intraduodenally; type: functional, organism-based; parameters: dose 10 mg/kg; method in brief: as §1
Renin [6] = biological target: T1, Renin; test: Inhibitory activity against human plasma renin at pH 7.4; type: cell-free
Renin [7] = biological target: T1, Renin; test: Inhibitory activity against purified human renal renin at pH 6.0

Structure (SMILES) | IC50 (Renin [1]) | solubility [3] | IC50 (Renin [6]) | IC50 (Renin [7]) | further results
CC(C)(C)OC(=O)N[C@@H](Cc1ccccc1)C(=O)N[C@@H](Cc1c[nH]cn1)C(=O)N[C@H](CC1CCCCC1)[C@H](O)CCN=[N+]=[N-] | 20 nM | – | – | – | –
[N-]=[N+]=NC[C@@H](O)[C@@H](O)[C@@H](CC1CCCCC1)NC(=O)[C@H](Cc1c[nH]cn1)NC(=O)[C@H](Cc1ccccc1)NC(=O)C1CCOCC1 | – | 23 µg/mL (≈ 36 µM) | 7.6 nM | 0.7 nM | –
[N-]=[N+]=NC[C@@H](O)[C@@H](O)[C@@H](CC1CCCCC1)NC(=O)[C@H](Cc1cnc[nH]1)NC(=O)[C@H](Cc1ccccc1)NC(=O)N1CCOCC1 | – | 2600 µg/mL (≈ 4060 µM) | 2.4 nM | 0.67 nM | –
CC(C)(C)OC(=O)N[C@@H](Cc1ccccc1)C(=O)N[C@@H](Cc1c[nH]cn1)C(=O)N[C@H](CC1CCCCC1)[C@H](O)C(=O)CN=[N+]=[N-] | 5.4 nM | – | – | – | –
Cn1c(=O)c2[nH]cnc2n(C)c1=O.O [THEOPHYLLINE] | – | – | – | – | Permeability (Rattus norvegicus [2]): 22.35 cm (10e3*hr)-1
CC(C)(C)OC(=O)N[C@@H](Cc1ccccc1)C(=O)N[C@@H](Cc1c[nH]cn1)C(=O)N[C@H](CC1CCCCC1)[C@H](O)[C@@H](O)CN=[N+]=[N-] | 26 nM | – | – | – | –
CC(C)(C)OC(=O)N[C@@H](Cc1ccccc1)C(=O)N[C@@H](Cc1c[nH]cn1)C(=O)N[C@H](CC1CCCCC1)[C@H](O)[C@H](O)CN=[N+]=[N-] | 0.4 nM | – | 9 nM | 0.4 nM | –
C=C(CN=[N+]=[N-])[C@@H](O)[C@@H](CC1CCCCC1)NC(=O)[C@H](Cc1c[nH]cn1)NC(=O)[C@H](Cc1ccccc1)NC(=O)OC(C)(C)C | 55 nM | – | – | – | –
CC(C)(C)OC(=O)N[C@@H](Cc1ccccc1)C(=O)N[C@@H](Cc1cnc[nH]1)C(=O)N[C@H](CC1CCCCC1)[C@H](O)C(O)(CO)CN=[N+]=[N-] (stereo partly drawn) | 4.8 nM | – | – | – | –
COc1ccc(C[C@H](NC(=O)C(C)C)C(=O)N[C@@H](Cc2c[nH]cn2)C(=O)N[C@H](CC2CCCCC2)[C@H](O)[C@H](O)CN=[N+]=[N-])cc1 | – | – | – | – | Plasma level (Rattus norvegicus [4]): 53 ng/mL; Plasma level (Rattus norvegicus [5]): 12 ng/mL
CC(C)(C)OC(=O)N[C@@H](Cc1ccccc1)C(=O)N[C@@H](Cc1c[nH]cn1)C(=O)N[C@H](CC1CCCCC1)[C@H](O)[C@H](CO)CN=[N+]=[N-] | 10 nM | – | – | – | –

Further lines, with some results ahead:

IC50 (Renin [1]) | solubility [3] | IC50 (Renin [6]) | IC50 (Renin [7]) | Structure (SMILES) | further results
7.5 nM | – | – | – | CC(C)(C)OC(=O)N[C@@H](Cc1ccccc1)C(=O)N[C@@H](Cc1cnc[nH]1)C(=O)N[C@H](CC1CCCCC1)[C@H](O)CN=[N+]=[N-] | –
– | 1000 µg/mL (≈ 1490 µM) | 20 nM | 4 nM | COc1ccc(C[C@H](NC(=O)N2CCOCC2)C(=O)N[C@@H](Cc2c[nH]cn2)C(=O)N[C@H](CC2CCCCC2)[C@H](O)[C@H](O)CN=[N+]=[N-])cc1 | Permeability (Rattus norvegicus [2]): 4.25 cm (10e3*hr)-1; Plasma level (Rattus norvegicus [4]): 230 ng/mL; Plasma level (Rattus norvegicus [5]): 15 ng/mL
– | 29 µg/mL (≈ 46.3 µM) | 10 nM | 2 nM | COc1ccc(C[C@H](NC(=O)C(C)C)C(=O)N[C@@H](Cc2cnc[nH]2)C(=O)N[C@H](CC2CCCCC2)[C@H](O)[C@H](O)CN=[N+]=[N-])cc1 | Permeability (Rattus norvegicus [2]): 0.79 cm (10e3*hr)-1
370 nM | – | – | – | CC(C)(C)OC(=O)N[C@@H](Cc1ccccc1)C(=O)N[C@@H](Cc1cnc[nH]1)C(=O)N[C@H](CC1CCCCC1)[C@H](O)[C@@H](CO)CN=[N+]=[N-] | –
– | 13 µg/mL (≈ 21.8 µM) | 3.3 nM | 0.55 nM | CC(C)C(=O)N[C@@H](Cc1ccccc1)C(=O)N[C@@H](Cc1c[nH]cn1)C(=O)N[C@H](CC1CCCCC1)[C@H](O)[C@H](O)CN=[N+]=[N-] | –

From ChEMBL document CHEMBL1124504, “Azido glycols: potent, low molecular weight renin inhibitors containing an unusual post scissile site residue” (J Med Chem, 1989)
